# Data reported in ChEMBL document CHEMBL1141109, “Synthesis of an estrogen receptor beta-selective radioligand: 5-[18F]fluoro-(2R,3S)-2,3-bis(4-hydroxyphenyl)pentanenitrile and comparison of in vivo distribution with 16alpha-[18F]fluoro-17beta-estradiol” (J Med Chem, 2005).
# Key:
# [1] = Biodistribution of [18F]FEDPN in beta estrogen receptor knock out mouse fat after 1 h; (n=3); assay type: ADME, organism-based, Adipose tissue; settings: in vivo
# Procedure, shortened: (§1)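 αERKO and βERKO mice, staged by daily vaginal smears and kept on estrogen-free chow, were studied in a nonestrous stage. Each mouse received 11 μCi of tracer in 130 μL of 10% ethanol/saline. Mice were killed at 30 min, 1 h or 2 h (n = 3 each). Organs were removed, blotted, weighed and gamma-counted against an injectate standard. Uptake is given as %ID/g ± SD.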
# [2] = Biodistribution of [18F]FEDPN in alpha estrogen receptor knock out mouse fat after 1 h; (n=3); assay type: ADME, organism-based, Adipose tissue; settings: in vivo
# Procedure, shortened: (§2)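 ERKO female mice (αERKO or βERKO), rested 48 h after shipping, placed on estrogen-free chow, and staged by daily vaginal smears. Injected in a nonestrous stage with 11 µCi [18F]FEDPN in 130 µL of 10% ethanol/saline. Killed at 30 min, 1 h or 2 h. Organs counted and reported as %ID/g ± SD, three animals per point.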
# [3] = Biodistribution of [18F]FEDPN in beta estrogen receptor knock out mouse spleen after 30 min; (n=3); assay type: ADME, organism-based; settings: in vivo, 0.5 h; procedure, shortened: as §1
# [4] = Biodistribution of [18F]FEDPN in rat lung after 1 h when given in tail vein; (n=5); assay type: ADME, organism-based; settings: in vivo, iv
# Procedure, shortened: (§3)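 Immature female Sprague–Dawley rats (<25 days old) under isoflurane/O2 got 20 µCi tracer in 150 µL 20% ethanol/saline by tail vein. […] Rats were killed at 30 min, 1 h or 2 h. Organs were blotted, weighed and gamma-counted against an injectate standard. Data are %ID/g ± SD, five rats per point.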
# [5] = Biodistribution of [18F]FEDPN in beta estrogen receptor knock out mouse kidney after 1 h; (n=3); assay type: ADME, organism-based; settings: in vivo; procedure, shortened: as §1
# [6] = Biodistribution of [18F]-FEDPN in rat bone after 2 h when given in tail vein; (n=5); assay type: ADME, organism-based, Bone element; settings: in vivo, iv
# Procedure, shortened: (§4)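 Immature female Sprague–Dawley rats (<25 days old) anesthetized with isoflurane/O2. Given 20 µCi tracer by tail vein in 150 µL of 20% ethanol/saline. […] Killed at 30 min, 1 h or 2 h. Blood and organs blotted, weighed and gamma-counted against a standard dilution of the injectate. Reported as %ID/g ± SD, n=5.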
# [7] = Biodistribution of [18F]-FEDPN in alpha estrogen receptor knock out mouse uterus after 1 h; (n=3); assay type: ADME, organism-based; settings: in vivo; procedure, shortened: as §2
# [8] = Biodistribution of [18F]FEDPN in beta estrogen receptor knock out mouse kidney after 2 h; (n=3); assay type: ADME, organism-based; settings: in vivo; procedure, shortened: as §1
# [9] = target: T1, Estrogen receptor (Mus musculus) (UniProt O08537+P19785); assay: Ratio of [18F]FEDPN uptake in ovaries of ERbeta KO-mouse and ERalpha KO-mouse (nonestrus) after 2 hr
# [10] = target: T1, Estrogen receptor (Mus musculus); assay: Ratio of [18F]FEDPN uptake in uterus of ERbeta KO-mouse (diestrus) and ERalpha KO-mouse (nonestrus) after 2 hr
# [11] = Biodistribution of [18F]-FEDPN in alpha estrogen receptor knock out mouse brain after 2 h; (n=3); assay type: ADME, organism-based; settings: in vivo; procedure, shortened: as §2
# [12] = Biodistribution of [18F]FEDPN in beta estrogen receptor knock out mouse lung after 2 h; (n=3); assay type: ADME, organism-based; settings: in vivo; procedure, shortened: as §1
# [13] = Biodistribution of [18F]FEDPN in rat blood after 30 min when given in tail vein; (n=5); assay type: ADME, organism-based; settings: in vivo, iv, 0.5 h; procedure, shortened: as §3
# [14] = Biodistribution of [18F]FEDPN in rat kidney after 30 min when given in tail vein; (n=5); assay type: ADME, organism-based; settings: in vivo, iv, 0.5 h; procedure, shortened: as §3
# [15] = Biodistribution of [18F]-FEDPN in rat kidney after 1 hr when given in tail vein; (n=5); assay type: ADME, organism-based; settings: in vivo, iv; procedure, shortened: as §4
# [16] = Biodistribution of [18F]FEDPN in beta estrogen receptor knock out mouse liver after 2 h; (n=3); assay type: ADME, organism-based; settings: in vivo; procedure, shortened: as §1
# [17] = Biodistribution of [18F]FEDPN in beta estrogen receptor knock out mouse kidney after 30 min; (n=3); assay type: ADME, organism-based; settings: in vivo, 0.5 h; procedure, shortened: as §1
# [18] = Biodistribution of [18F]FEDPN in beta estrogen receptor knock out mouse bone after 30 min; (n=3); assay type: ADME, organism-based, Bone element; settings: in vivo, 0.5 h; procedure, shortened: as §1
# [19] = Biodistribution of [18F]-FEDPN in rat uterus after 2 h when given in tail vein; (n=5); assay type: ADME, organism-based; settings: in vivo, iv; procedure, shortened: as §4
# [20] = Biodistribution of [18F]FEDPN in rat lung after 30 min when given in tail vein; (n=5); assay type: ADME, organism-based; settings: in vivo, iv, 0.5 h; procedure, shortened: as §3
# [21] = Biodistribution of [18F]FES in beta estrogen receptor knock out mouse liver after 30 min(n=2); mice in nonestrus stage; assay type: ADME, organism-based; settings: in vivo, 0.5 h
# [22] = Biodistribution of [18F]FES in beta estrogen receptor knock out mouse brain after 2 h; (n=3); assay type: ADME, organism-based; settings: in vivo
# [23] = Biodistribution of [18F]FES in beta estrogen receptor knock out mouse fat after 1 h; (n=3); assay type: ADME, organism-based, Adipose tissue; settings: in vivo
# [24] = Biodistribution of [18F]FES in beta estrogen receptor knock out mouse heart after 1 h; (n=3); assay type: ADME, organism-based; settings: in vivo
# [25] = Biodistribution of [18F]FES in beta estrogen receptor knock out mouse kidney after 2 h; (n=3); assay type: ADME, organism-based; settings: in vivo
# [26] = Biodistribution of [18F]FES in beta estrogen receptor knock out mouse ovaries after 30 min; (n=3); assay type: ADME, organism-based, Female gonad; settings: in vivo, 0.5 h
# [27] = Biodistribution of [18F]FES in beta estrogen receptor knock out mouse bone after 2 h; (n=3); assay type: ADME, organism-based, Bone element; settings: in vivo
# [28] = Biodistribution of [18F]-FES in alpha estrogen receptor knock out mouse liver after 1 h; (n=3); assay type: ADME, organism-based; settings: in vivo
# Procedure, shortened: (§5)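 Female αERKO mice were rested 48 h after shipping and fed estrogen-free chow. They were staged by daily vaginal smears and studied in diestrus. Each received 13 µCi [18F]FES in 100 µL 10% ethanol/saline and was sacrificed at 30 min, 1 h or 2 h (n = 3 per time). Tissue uptake is given as %ID/g ± SD.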
# [29] = Biodistribution of [18F]FES in beta estrogen receptor knock out mouse muscle after 2 h; (n=3); assay type: ADME, organism-based, Muscle tissue; settings: in vivo
# [30] = Biodistribution of [18F]FES in beta estrogen receptor knock out mouse lung after 30 min; (n=3); assay type: ADME, organism-based; settings: in vivo, 0.5 h
# [31] = Biodistribution of [18F]FES in alpha estrogen receptor knock out mouse lung after 30 min; (n=3); assay type: ADME, organism-based; settings: in vivo, 0.5 h; procedure, shortened: as §5
# [32] = Biodistribution of [18F]FES in alpha estrogen receptor knock out mouse blood after 1 h; (n=3); assay type: ADME, organism-based; settings: in vivo; procedure, shortened: as §5
# [33] = Biodistribution of [18F]FES in beta estrogen receptor knock out mouse liver after 2 h; (n=3); assay type: ADME, organism-based; settings: in vivo
# [34] = Biodistribution of [18F]FES in alpha estrogen receptor knock out mouse heart after 30 min; (n=3); assay type: ADME, organism-based; settings: in vivo, 0.5 h; procedure, shortened: as §5
# [35] = Biodistribution of [18F]FES in alpha estrogen receptor knock out mouse heart after 2 h; (n=3); assay type: ADME, organism-based; settings: in vivo; procedure, shortened: as §5
# [36] = Biodistribution of [18F]-FES in beta estrogen receptor knock out mouse brain after 30 min; (n=3); assay type: ADME, organism-based; settings: in vivo, 0.5 h
# Procedure, shortened: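 βERKO mice rested 48 h after shipping, fed estrogen-free chow and staged by vaginal smears. Repeated swabbing caused pseudopregnancy in some, so this group was studied in estrus. Mice given [18F]FES were sacrificed at 30 min (n = 3). Uptake is reported as %ID/g ± SD.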
# [37] = Biodistribution of [18F]FES in beta estrogen receptor knock out mouse blood after 30 min; (n=3); assay type: ADME, organism-based; settings: in vivo, 0.5 h
# T1 sequence (O08537 whole entry, looked up): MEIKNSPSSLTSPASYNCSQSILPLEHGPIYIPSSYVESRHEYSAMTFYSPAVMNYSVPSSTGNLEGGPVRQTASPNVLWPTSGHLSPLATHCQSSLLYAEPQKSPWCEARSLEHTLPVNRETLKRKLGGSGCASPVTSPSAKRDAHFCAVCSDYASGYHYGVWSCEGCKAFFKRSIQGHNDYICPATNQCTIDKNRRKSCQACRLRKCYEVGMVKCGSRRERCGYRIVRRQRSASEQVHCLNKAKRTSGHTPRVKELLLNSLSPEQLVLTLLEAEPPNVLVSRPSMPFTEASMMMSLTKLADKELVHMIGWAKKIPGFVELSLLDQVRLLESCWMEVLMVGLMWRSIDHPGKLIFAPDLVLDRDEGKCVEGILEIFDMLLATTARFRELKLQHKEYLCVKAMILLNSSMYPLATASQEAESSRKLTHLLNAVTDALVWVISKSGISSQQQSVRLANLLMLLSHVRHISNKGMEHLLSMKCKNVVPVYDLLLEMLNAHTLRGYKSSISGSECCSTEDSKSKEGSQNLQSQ
# T1 sequence (P19785 whole entry, looked up): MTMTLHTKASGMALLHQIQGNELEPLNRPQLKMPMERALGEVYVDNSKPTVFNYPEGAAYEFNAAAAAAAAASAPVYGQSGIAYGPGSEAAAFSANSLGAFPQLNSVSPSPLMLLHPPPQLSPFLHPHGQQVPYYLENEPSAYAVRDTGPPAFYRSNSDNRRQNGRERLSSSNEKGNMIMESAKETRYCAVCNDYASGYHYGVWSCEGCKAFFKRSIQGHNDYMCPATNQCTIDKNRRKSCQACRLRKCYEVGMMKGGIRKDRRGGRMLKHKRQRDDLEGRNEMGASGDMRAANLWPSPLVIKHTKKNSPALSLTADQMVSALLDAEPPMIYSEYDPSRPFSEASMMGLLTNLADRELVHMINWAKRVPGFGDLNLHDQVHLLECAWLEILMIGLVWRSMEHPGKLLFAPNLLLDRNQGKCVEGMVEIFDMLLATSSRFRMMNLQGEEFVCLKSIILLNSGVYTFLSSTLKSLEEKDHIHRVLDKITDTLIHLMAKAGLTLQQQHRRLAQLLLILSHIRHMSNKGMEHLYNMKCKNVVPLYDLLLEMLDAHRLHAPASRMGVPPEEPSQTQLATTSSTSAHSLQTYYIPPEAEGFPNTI
smiles,measurement,setting,value
N#C[C@H](c1ccc(O)cc1)[C@@H](CCF)c1ccc(O)cc1,Biodistribution,[1],0.33 %ID/g
same,Biodistribution,[2],0.27 %ID/g
same,Biodistribution,[3],0.87 %ID/g
same,Biodistribution,[4],0.44 %ID/g
same,Biodistribution,[5],2.42 %ID/g
same,Biodistribution,[6],1.88 %ID/g
same,Biodistribution,[7],0.37 %ID/g
same,Biodistribution,[8],1.39 %ID/g
same,Ratio,[9],0.61
same,Ratio,[10],1.29
same,Biodistribution,[11],0.28 %ID/g
same,Biodistribution,[12],0.44 %ID/g
same,Biodistribution,[13],0.64 %ID/g
same,Biodistribution,[14],2 %ID/g
same,Biodistribution,[15],1.75 %ID/g
same,Biodistribution,[16],2.04 %ID/g
same,Biodistribution,[17],4.83 %ID/g
same,Biodistribution,[18],3.35 %ID/g
same,Biodistribution,[19],0.28 %ID/g
same,Biodistribution,[20],0.71 %ID/g
C[C@]12CC[C@@H]3c4ccc(O)cc4CC[C@H]3[C@@H]1C[C@@H](F)[C@@H]2O [FLUOROESTRADIOL],Biodistribution,[21],7.91 %ID/g
same,Biodistribution,[22],0.14 %ID/g
same,Biodistribution,[23],1.07 %ID/g
same,Biodistribution,[24],0.46 %ID/g
same,Biodistribution,[25],1.05 %ID/g
same,Biodistribution,[26],6.54 %ID/g
same,Biodistribution,[27],0.53 %ID/g
same,Biodistribution,[28],5.24 %ID/g
same,Biodistribution,[29],0.54 %ID/g
same,Biodistribution,[30],3.74 %ID/g
same,Biodistribution,[31],2.19 %ID/g
same,Biodistribution,[32],0.21 %ID/g
same,Biodistribution,[33],4.54 %ID/g
same,Biodistribution,[34],0.62 %ID/g
same,Biodistribution,[35],0.1 %ID/g
same,Biodistribution,[36],0.71 %ID/g
same,Biodistribution,[37],0.67 %ID/g
